High-throughput results: PubChem, The Scripps Research Institute Molecular Screening Center
Compounds with a hit are over-represented: about 1.9% of the library has one in this group of screens.
M4 ag: human M4 muscarinic receptor agonists, primary screen, CHO-K1 cells, Fluo-8 calcium fluorescence. CHO-K1 hM4/Gqi5; vehicle 0%, full acetylcholine response 100%. activation, % at 3 µM. hit rate 0.14% among 360,000. AID 624127, 2012;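 active = activation above the run mean over all test wells plus 3 SD, cut at about 32% in these data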;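 also: peak over basal fluorescence ratio per well then scaled between controls; 0% = DMSO wells and 100% = acetylcholine at EC100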
CHRM5 antagonist: human M5 muscarinic receptor antagonists, primary screen, CHO cells, Fluo-8 calcium fluorescence; Muscarinic acetylcholine receptor M5 (Homo sapiens), P08912; CHO-hM5 cells, ACh EC80; inhibition, % at 3 µM; hit rate 0.59% among 360,000; AID 624040, 2012;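 active = inhibition above a per-plate cutoff, the mean of that plate's test compounds plus 3 SD, cut at about 27% in these data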;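 also: 0% = acetylcholine EC80 with DMSO and 100% = DMSO without agonist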
Target sequence (P08912 whole entry, looked up): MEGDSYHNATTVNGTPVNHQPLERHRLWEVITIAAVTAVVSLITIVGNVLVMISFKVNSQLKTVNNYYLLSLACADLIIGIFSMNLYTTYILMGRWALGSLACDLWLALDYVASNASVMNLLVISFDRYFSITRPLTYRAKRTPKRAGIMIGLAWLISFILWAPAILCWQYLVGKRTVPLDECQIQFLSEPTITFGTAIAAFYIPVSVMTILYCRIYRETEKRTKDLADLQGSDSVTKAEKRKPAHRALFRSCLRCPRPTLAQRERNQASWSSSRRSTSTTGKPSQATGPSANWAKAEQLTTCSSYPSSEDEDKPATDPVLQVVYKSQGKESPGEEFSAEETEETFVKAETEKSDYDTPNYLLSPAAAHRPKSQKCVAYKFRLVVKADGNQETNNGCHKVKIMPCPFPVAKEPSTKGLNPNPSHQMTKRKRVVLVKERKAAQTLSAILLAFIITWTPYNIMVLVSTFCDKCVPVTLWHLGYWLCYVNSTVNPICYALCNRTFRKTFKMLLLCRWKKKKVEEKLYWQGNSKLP
CHRM5 PAM: human M5 muscarinic receptor positive allosteric modulators, primary screen, CHO-K1 cells, Fluo-8 calcium fluorescence | Muscarinic acetylcholine receptor M5 (Homo sapiens), P08912 | CHO-K1 hM5, ACh EC20 PAM; 0% = ACh EC20, 100% = ACh EC100 | activation, % at 3 µM | hit rate 0.3% among 360,000 | AID 624038, 2012;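 active = activation above the run cutoff, the mean activation of all test compounds plus 3 SD, cut at about 18% in these data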
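System: CHO-K1 hM5 cells. Reagent: acetylcholine, EC20 level. Compound dosing: single dose, 3 µM nominal final test concentration. Timing: Post-acetylcholine fluorescence recording 140 s. Detection: Fluo-8 calcium fluorescence. Read-out: % activation, ACh-normalized. Benchmarks: ACh EC20 and EC100 wells. Repeats: singlicate, one well per test compound.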
M4 antag: human M4 muscarinic receptor antagonists, primary screen, CHO cells, Fluo-8 calcium fluorescence; Muscarinic acetylcholine receptor M4 (Homo sapiens), P08173; CHO-hM4 cells, ACh EC80; inhibition, % at 3 µM; hit rate 0.73% among 360,000; AID 624125, 2012;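 active = inhibition above its plate's cutoff, the mean inhibition of sample wells plus 3 SD, cut at about 27% in these data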;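 also: 0% = acetylcholine EC80 with DMSO and 100% = DMSO without agonist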
CHRM4 PAM: human M4 muscarinic receptor positive allosteric modulators, primary screen, CHO-K1 cells, Fluo-8 calcium fluorescence; activation, % at 3 µM; CHO-K1 hM4/Gqi5, ACh EC20; 0% = ACh EC20, 100% = maximal ACh; hit rate 0.4% among 360,000; Muscarinic acetylcholine receptor M4 (Homo sapiens), P08173;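 active = activation above its plate's cutoff, the mean activation of sample wells plus 3 SD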
M5 ag: human M5 muscarinic receptor agonists, primary screen, CHO-K1 cells, Fluo-8 calcium fluorescence; Muscarinic acetylcholine receptor M5 (Homo sapiens), P08912; CHO-K1 hM5 cells; 0% DMSO wells, 100% maximal acetylcholine response; activation, % at 3 µM; hit rate 0.19% among 360,000; AID 624037, 2012;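 active = activation above the run's mean over test compounds plus 3 SD, cut at about 23% in these data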;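 also: signal is peak over basal fluorescence ratio across the kinetic read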
Starred values were filed as active, the others as inactive; ! = a repeat was not active.

SMILES	M4 ag	CHRM5 antagonist	CHRM5 PAM	M4 antag	CHRM4 PAM	M5 ag
O=C(O)/C=C/c1cn(Cc2ccccc2Cl)nc1-c1ccccc1	2	-4	20*	-12	-3	0
O=C(CN1CCCCC1)N1N=C(c2cccs2)CC1c1cccs1 (stereo not given)	1	38*	-20	45*	-18	-10
O=C1Nc2ccc(Br)cc2C1(O)c1ccccc1 (stereo not given)	6	-3	-1	-17	0	0
O=C(CSc1nnc(Cc2ccccc2)o1)N1CCc2ccccc21	1	-2	0	-9	11	-5
O=c1c(Cl)c(N2CCNCC2)cnn1C12CC3CC(CC(C3)C1)C2	0	11	-6	31*	-21	-11
COc1cc2c(c(OC)c1OC)CC(=O)N(C)CC2	1	-3	-9	33*	-31	-7
CCCCCCCCN1C(=O)[C@H](CC(=O)NCc2cccc(C(F)(F)F)c2)C[C@@]2(C(=O)OC)CC(C)(C)CC=C12	0	0	-5	0	-1	-1
CC(=O)C1=C(C)NC(SCC(=O)c2ccc(Cl)c(Cl)c2)=C(C#N)C1c1ccco1 (stereo not given)	8	-4	-3	-7	14	1
O=C1CC(SC(=NCc2ccc3c(c2)OCO3)Nc2ccccc2)C(=O)N1c1ccccc1 (stereo not given)	1	-7	14	-19	24*	0
O=C(Cn1c(=O)cnc2ccccc21)NCC(=O)Nc1ccc(F)c(F)c1	2	-4	-2	-26	9	-1
C[C@H]1CN([C@@H](C)CO)C(=O)CCCn2cc(nn2)CO[C@@H]1CN(C)S(=O)(=O)c1ccc(Oc2ccccc2)cc1	1	-1	-2	-8	9	-1
CC(=O)C1=C(c2ccccc2)NC(=S)NC1c1ccc(O)c(O)c1 (stereo not given)	0	3	26*	-1	-4	9
CC1CC(OC(=O)C(O)c2ccccc2)CC(C)(C)N1C (stereo not given)	0	88*	-19	41*	-16	-2
C[C@@H]1CN([C@H](C)CO)C(=O)c2cc(NC(=O)Nc3ccc(C(F)(F)F)cc3)ccc2O[C@H]1CN(C)S(=O)(=O)c1cccs1	1	6	2	-1	0	0
O=C(N/N=C\c1cn(-c2ccccc2)nc1-c1ccccc1)c1ccc(Br)o1	9	14	-9	27*	27	-4
O=[N+]([O-])c1ccc(NC(=S)NCCc2ccccc2)cc1	11	27*	-14	11	-19	-1
Cc1cccc(C)c1NC(=O)C(c1ccccc1OC(F)(F)F)N1CCN(C/C=C/c2ccccc2)CC1 (stereo not given)	9	10	-2	16	-11	-4
CC1CC(C)CN(C(C(=O)NC2CCCCC2)c2cc3ccccc3o2)C1 (stereo not given)	-1	8	-5	-6	-4	-2
O=C(CCCN=C1NS(=O)(=O)c2ccccc21)OCC(=O)c1ccccc1	4	3	-5	-11	4	7
O=C(Nc1ccc(OCc2ccccc2)cc1)Nc1nnc([C@@H]2C[C@H](O)[C@@H](CO)O2)s1	0	3	1	-8	7	1
CCCCN1CC(N2CCN(CCN(C)C)CC2)CS1(=O)=O (stereo not given)	1	3	-6	-18	1	0
CC(=O)c1cccc(NC(=O)C2Cc3c(-c4cccc(F)c4)ccnc3O2)c1 (stereo not given)	21	7	-14	-4	-12	5
CCc1nc2ccc(C(=O)N(C)CCCN(C)C)cn2c1N(C=O)CCC(C)C	0	0	-1	-25	9	0
N#C/C(=C\c1ccc(Sc2ccc(Cl)cc2)o1)c1nc2ccccc2[nH]1	12	29*	-16	12	-8	3
CCC(=O)Nn1cnc2c(c1=O)C1(CCCCC1)Cc1ccccc1-2	3	-7	18*	1	8	-2
SMILES	M4 ag	CHRM5 antagonist	CHRM5 PAM	M4 antag	CHRM4 PAM	M5 ag
C[C@H]1CN([C@@H](C)CO)C(=O)c2cc(Br)cnc2O[C@@H]1CN(C)C(=O)c1ccncc1	1	-4	2	-10	1	0
CSc1ccc(CCNC(=O)CN2C(=O)c3cccnc3Oc3ccc(C)cc32)cc1	15	25	-10	33*	-7	0
NC1=NC[C@H](Cc2ccc(O)cc2)N1CCC12CC3CC(CC(C3)C1)C2	2	7	-8	46*	-19	-12
CCS(=O)(=O)c1ncc(Cl)c(C(=O)Nc2ccc(S(=O)(=O)N3CCC(C)CC3)cc2)n1	13	27	-10	47*	-11	-7
COc1ccc(/C=C2\CCc3c2nc2ccccc2c3C(=O)O)cc1OC	4	0	-9	-18	6	5
Cc1cccc(N2CCN(C(=O)c3ccc(NS(=O)(=O)c4c(C)noc4C)cc3)CC2)c1C	7	7	-10	-6	-2	-6
CCCc1c(C(=O)N/N=C/c2ccoc2)nnn1-c1nonc1N	0	-7	1	-9	8	1
O=C(COC(=O)C1=COCCO1)Nc1ccccc1	2	7	1	3	5	0
CCN(CC)S(=O)(=O)c1ccc(N2CCOCC2)c(NC(=O)c2cccc3ccccc23)c1	14	14	-13	30*	-24	2
COc1cc(Cl)ccc1NC(=S)N(CCN1CCOCC1)C1CCN(C(C)=O)CC1	0	0	5	61*	-12	-2
N#Cc1ccc(C(C(=O)NC2CCCCC2)n2c(=O)c(-c3ccccc3)nc3ccccc32)cc1 (stereo not given)	1	11	-4	-5	5	-2
CN1CCN(CC(=O)N2c3ccccc3Sc3ccccc32)CC1	1	64*	-18	67*	-15	-6
CCCCC(=O)N(C)c1c(CC)nc2c(OCC(=O)c3ccc(Cl)cc3Cl)cccn12	3	20	-2	10	-3	-8
CCC1([N+](=O)[O-])COC(c2ccc(Cl)cc2)OC1 (stereo not given)	2	2	9	-10	27*	-2
CCCCC[C@H](C)N1C[C@@H](COCc2ccccc2)Oc2cc(N3CCC[C@@H]3COC)ccc2S1(=O)=O	0	12	-2	-4	2	3
